From ChEMBL document CHEMBL4819122, “Novel 4-(piperazin-1-yl)quinolin-2(1H)-one bearing thiazoles with antiproliferative activity through VEGFR-2-TK inhibition” (Bioorg Med Chem, 2021)
Active and inactive are the calls of the source. The rule behind the calls is not given here.

How the values were obtained:
[1] = system: T47D; assay: Cytotoxicity against human T-47D assessed as growth inhibition at 10 uM by NCI protocol relative to control; format: functional; settings: read-out: GI
Method in brief: (§1)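 Run by the NCI under its standard protocol: one dose of 10 μM against a sixty-line panel from nine human tumour tissues. Result given as percent growth inhibition of treated cells relative to untreated cells.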

[2] = system: SK-MEL-5; assay: Cytotoxicity against human SK-MEL-5 assessed as growth inhibition at 10 uM by NCI protocol relative to control; format: functional; settings: read-out: GI
Method in brief: (§2)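 Run by NCI as a single-dose screen at 10 μM across the sixty-cell-line panel, which covers nine human tumour tissue types. The read-out is percent growth inhibition of treated cells relative to untreated cells.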

[3] = system: HL-60; assay: Cytotoxicity against human HL60 assessed as growth inhibition at 10 uM by NCI protocol relative to control; format: functional; settings: read-out: GI; method in brief: as §2
[4] = system: NCI-H23; assay: Cytotoxicity against human NCI-H23 assessed as growth inhibition at 10 uM by NCI protocol relative to control; format: functional; settings: read-out: GI; method in brief: as §2
[5] = system: NCI-H522; assay: Cytotoxicity against human NCI-H522 assessed as growth inhibition at 10 uM by NCI protocol relative to control; format: functional; settings: read-out: GI; method in brief: as §2
[6] = system: RXF 393; assay: Cytotoxicity against human RXF 393 assessed as growth inhibition at 10 uM by NCI protocol relative to control; format: functional; settings: read-out: GI; method in brief: as §2
[7] = system: K562; assay: Cytotoxicity against human K-562 assessed as growth inhibition at 10 uM by NCI protocol relative to control; format: functional; settings: read-out: GI; method in brief: as §2
[8] = system: SF-268; assay: Cytotoxicity against human SF-268 assessed as growth inhibition at 10 uM by NCI protocol relative to control; format: functional; settings: read-out: GI; method in brief: as §2
[9] = system: SF-295; assay: Cytotoxicity against human SF-295 assessed as growth inhibition at 10 uM by NCI protocol relative to control; format: functional; settings: read-out: GI; method in brief: as §2
[10] = system: BT-549; assay: Cytotoxicity against human BT-549 assessed as growth inhibition at 10 uM by NCI protocol relative to control; format: functional; settings: read-out: GI; method in brief: as §2
[11] = system: PC-3; assay: Cytotoxicity against human PC3 assessed as growth inhibition at 10 uM by NCI protocol relative to control; format: functional; settings: read-out: GI; method in brief: as §2
[12] = system: HCT-116; assay: Cytotoxicity against human HCT-116 assessed as growth inhibition at 10 uM by NCI protocol relative to control; format: functional; settings: read-out: GI; method in brief: as §2
[13] = system: SNB-19; assay: Cytotoxicity against human SNB-19 assessed as growth inhibition at 10 uM by NCI protocol relative to control; format: functional; settings: read-out: GI; method in brief: as §1
[14] = system: T47D; assay: Cytotoxicity against human T47D cells assessed as reduction in cell viability after 3 hrs by MTT assay
[15] = system: CCRF-CEM; assay: Cytotoxicity against human CCRF-CEM assessed as growth inhibition at 10 uM by NCI protocol relative to control; format: functional; settings: read-out: GI; method in brief: as §2
[16] = system: A549; assay: Cytotoxicity against human A549 assessed as growth inhibition at 10 uM by NCI protocol relative to control; format: functional; settings: read-out: GI; method in brief: as §2
[17] = system: NCI-H226; assay: Cytotoxicity against human NCI-H226 assessed as growth inhibition at 10 uM by NCI protocol relative to control; format: functional; settings: read-out: GI; method in brief: as §2
[18] = system: EKVX; assay: Cytotoxicity against human EKVX assessed as growth inhibition at 10 uM by NCI protocol relative to control; format: functional; settings: read-out: GI; method in brief: as §2
[19] = system: MOLT-4; assay: Cytotoxicity against human MOLT-4 assessed as growth inhibition at 10 uM by NCI protocol relative to control; format: functional; settings: read-out: GI; method in brief: as §2
[20] = system: HOP-92; assay: Cytotoxicity against human HOP-92 assessed as growth inhibition at 10 uM by NCI protocol relative to control; format: functional; settings: read-out: GI; method in brief: as §2
[21] = system: ACHN; assay: Cytotoxicity against human ACHN assessed as growth inhibition at 10 uM by NCI protocol relative to control; format: functional; settings: read-out: GI; method in brief: as §2
[22] = system: MDA-MB-435; assay: Cytotoxicity against human MDA-MB-435 assessed as growth inhibition at 10 uM by NCI protocol relative to control; format: functional, cell-based; method in brief: as §2
[23] = system: MDA-MB-231; assay: Cytotoxicity against human MDA-MB-231 assessed as growth inhibition at 10 uM by NCI protocol relative to control; format: functional; settings: read-out: GI; method in brief: as §2
[24] = system: UO-31; assay: Cytotoxicity against human UO31 assessed as growth inhibition at 10 uM by NCI protocol relative to control; format: functional; settings: read-out: GI; method in brief: as §1
[25] = system: HCT-15; assay: Cytotoxicity against human HCT-15 assessed as growth inhibition at 10 uM by NCI protocol relative to control; format: functional; settings: read-out: GI; method in brief: as §2
[26] = system: NCI-H460; assay: Cytotoxicity against human NCI-H460 assessed as growth inhibition at 10 uM by NCI protocol relative to control; format: functional; settings: read-out: GI; method in brief: as §2
[27] = system: MDA-MB-468; assay: Cytotoxicity against human MDA-MB-468 assessed as growth inhibition at 10 uM by NCI protocol relative to control; format: functional; settings: read-out: GI; method in brief: as §2
[28] = system: RPMI-8226; assay: Cytotoxicity against human RPMI-8226 assessed as growth inhibition at 10 uM by NCI protocol relative to control; format: functional; method in brief: as §2
[29] = system: IGROV-1; assay: Cytotoxicity against human IGROVI assessed as growth inhibition at 10 uM by NCI protocol relative to control; format: functional; settings: read-out: GI; method in brief: as §2
[30] = system: A498; assay: Cytotoxicity against human A498 assessed as growth inhibition at 10 uM by NCI protocol relative to control; format: functional; settings: read-out: GI; method in brief: as §2
[31] = system: MCF7; assay: Cytotoxicity against human MCF7 assessed as growth inhibition at 10 uM by NCI protocol relative to control; format: functional; settings: read-out: GI; method in brief: as §2
[32] = system: SN12C; assay: Cytotoxicity against human SN12C assessed as growth inhibition at 10 uM by NCI protocol relative to control; format: functional; settings: read-out: GI; method in brief: as §1
[33] = system: UACC-62; assay: Cytotoxicity against human UACC-62 assessed as growth inhibition at 10 uM by NCI protocol relative to control; format: functional; settings: read-out: GI; method in brief: as §1
[34] = system: LOX IMVI; assay: Cytotoxicity against human LOX IMVI assessed as growth inhibition at 10 uM by NCI protocol relative to control; format: functional; settings: read-out: GI; method in brief: as §2

Cc1ccc(-c2csc(NC(=O)CN3CCN(c4cc(=O)n(-c5ccccc5)c5ccccc45)CC3)n2)cc1
inhibition of growth at 10 µM [1]: 40.9%
inhibition of growth at 10 µM [2]: 13.5%
inhibition of growth at 10 µM [3]: 19.9%
inhibition of growth at 10 µM [4]: 29.7%
inhibition of growth at 10 µM [5]: 22.9%
inhibition of growth at 10 µM [6]: 13.2%
inhibition of growth at 10 µM [7]: 49.3%
inhibition of growth at 10 µM [8]: 13.4%
inhibition of growth at 10 µM [9]: 14.4%
inhibition of growth at 10 µM [10]: 14.4%
inhibition of growth at 10 µM [11]: 23.1%
inhibition of growth at 10 µM [12]: 20.2%
inhibition of growth at 10 µM [13]: 21.8%
IC50 [14]: 16.5 µM
inhibition of growth at 10 µM [15]: 14.8%
inhibition of growth at 10 µM [16]: 12%
inhibition of growth at 10 µM [17]: 17.3%
inhibition of growth at 10 µM [18]: 26.5%
inhibition of growth at 10 µM [19]: 32.2%
inhibition of growth at 10 µM [20]: 13.8%
inhibition of growth at 10 µM [21]: 15.1%
growth inhibition (GI) [22]: inactive
inhibition of growth at 10 µM [23]: 17.4%
inhibition of growth at 10 µM [24]: 27%
inhibition of growth at 10 µM [25]: 26%
inhibition of growth at 10 µM [26]: 11.1%
inhibition of growth at 10 µM [27]: 30.2%
growth inhibition (GI) [28]: inactive
inhibition of growth at 10 µM [29]: 20.2%
inhibition of growth at 10 µM [30]: 18.6%
inhibition of growth at 10 µM [31]: 13.5%
inhibition of growth at 10 µM [32]: 13.1%
inhibition of growth at 10 µM [33]: 20.1%
inhibition of growth at 10 µM [34]: 12.2%
